Most compounds without a hit are left out; they make up all but 2.2% or so of the library.
VIM-2 inh = VIM-2 metallo-beta-lactamase inhibitors, primary screen, biochemical, epi-absorbance readout, Pseudomonas aeruginosa enzyme; actives 0.89% (n = 290,000); AID 1527, 2009; purified VIM-2, nitrocefin hydrolysis, epi-absorbance fluorescence; inhibition, % at 5.6 µM;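 active = inhibition above the mean of all tested compounds plus 3 SD, cutoff set per screening run, cut at about 7.5% in these data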;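 also: red hydrolysis product quenches plate fluorescence so inhibitors raise well fluorescence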
PABP1 MLLE inh = inhibitors of PABP1 MLLE–PAM2 peptide binding, primary screen, biochemical, fluorescence polarization, FITC-PAM2, GST-MLLE; Polyadenylate-binding protein 1 (Homo sapiens), P11940; inhibition, % at 20 µM; actives 0.36% (n = 360,000); in the data active = inhibition above about 35%, passing the limit was not always enough
Target sequence (P11940 whole entry, looked up): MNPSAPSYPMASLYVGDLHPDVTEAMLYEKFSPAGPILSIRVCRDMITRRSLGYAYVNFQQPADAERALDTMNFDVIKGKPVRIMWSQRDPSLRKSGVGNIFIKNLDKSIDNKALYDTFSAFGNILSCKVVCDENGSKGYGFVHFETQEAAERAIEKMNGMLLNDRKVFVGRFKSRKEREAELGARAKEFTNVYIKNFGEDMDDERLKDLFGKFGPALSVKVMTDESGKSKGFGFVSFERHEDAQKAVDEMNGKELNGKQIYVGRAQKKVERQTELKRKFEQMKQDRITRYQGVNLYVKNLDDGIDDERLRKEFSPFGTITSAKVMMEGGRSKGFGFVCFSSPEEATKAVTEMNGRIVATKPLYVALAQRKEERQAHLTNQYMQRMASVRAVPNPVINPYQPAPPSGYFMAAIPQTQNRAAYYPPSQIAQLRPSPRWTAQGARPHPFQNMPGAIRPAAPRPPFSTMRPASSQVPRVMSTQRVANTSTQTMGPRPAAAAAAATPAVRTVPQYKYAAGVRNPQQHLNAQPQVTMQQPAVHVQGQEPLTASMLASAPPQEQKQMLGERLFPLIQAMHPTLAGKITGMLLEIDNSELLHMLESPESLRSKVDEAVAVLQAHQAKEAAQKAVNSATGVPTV
IMP-1 inh = IMP-1 metallo-beta-lactamase inhibitors, primary screen, biochemical, epi-absorbance readout, Pseudomonas aeruginosa enzyme; purified IMP-1, nitrocefin hydrolysis, epi-absorbance fluorescence; AID 1556, 2009; inhibition, % at 5.6 µM; actives 0.45% (n = 290,000);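 active = inhibition above the mean plus 3 SD of all compounds in the same screening run, cut at about 4.5% in these data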
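System: purified IMP-1 / Input: IMP-1 dispensed at 0.2 nM / Medium: 50 mM HEPES pH 7.1, 50 µM ZnSO4, 0.05% Brij 35 / Timing: 15 min enzyme–compound preincubation, then 25 min nitrocefin reaction, 25 °C / Technique: plate fluorescence quenching by hydrolysis product, ex 480/em 530 nm / Repeats: singlicate testing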
PABP polyA inh = PABP poly(A) RNA binding inhibitors, primary screen, biochemical, fluorescence polarization, uHTS; actives 1% (n = 290,000); AID 2014, 2009; calls only at 35 µM; Polyadenylate-binding protein 1 (Homo sapiens), P11940;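 also: calls also rest on retests at 20 µM and on dose response follow-up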
eIF4H FP inh = human eIF4H binding inhibitors, primary screen, translation initiation inhibitor project, biochemical, uHTS, fluorescence polarization; Eukaryotic translation initiation factor 4H (Homo sapiens), Q15056; eIF4H fluorescence polarization binding assay; inhibition, % at 35 µM; actives 0.94% (n = 290,000); AID 2012, 2009;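 also: calls also rest on retests at 20 µM and on dose response follow-up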
A number is an active result; . = inactive; ? = inconclusive; / = no result shown; + = active, no number. Unless noted, no rule for the calls is given here.

SMILES	VIM-2 inh	PABP1 MLLE inh	IMP-1 inh	PABP polyA inh	eIF4H FP inh
Cc1nc(-c2ccc(NC(=O)CC(C)C)cc2)cs1	.	.	.	.	.
Cc1ccccc1Cn1ccc(NC(=O)c2cc3ncc(Br)cn3n2)n1	.	.	.	.	53
COc1ccc(Oc2nc(C(F)(F)F)nc3ccccc23)cc1	.	.	.	.	.
O=C(C=C1SCCS1)/C=C/c1ccco1	.	.	.	+	90
FC(F)(F)c1cc(Cl)c2nnc(-c3ccccn3)n2c1	8.1	.	.	.	.
Cc1ccc(C)c(S(=O)(=O)C(C#N)c2nc3ccccc3nc2N2CC(C)OC(C)C2)c1 (stereo unspecified)	.	.	.	+	78
O=[N+]([O-])c1ccc(N/N=C\c2ccccc2OCc2ccccc2)cc1	.	.	.	+	23
O=C(NC(Sc1ccc(Cl)cc1)C(=O)O)c1ccccc1 (stereo unspecified)	/	40	/	/	/
CCCc1nc2oc3c(NCCCN(C)C)ncnc3c2c2c1CCCC2	12	.	.	.	.
CCC1S/C(=C(\C#N)C(=O)NCc2ccco2)N(c2ccc(F)cc2)C1=O (stereo unspecified)	.	.	.	.	.
CCOC(=O)C1CCN(C(=O)CC2(CC(=O)O)CCCC2)CC1	.	.	.	.	.
Cc1cc(Br)ccc1OCC(=O)NNC(=O)C(=O)Nc1ccccc1	.	.	.	.	.
Cn1c(SCn2nnc3ccccc3c2=O)nc2ccccc2c1=O	.	/	.	.	.
O=C(Nc1sc2c(c1C(=O)O)CCC2)C(=O)N1CCOCC1	.	.	.	+	86
CCCn1c(C(C)Nc2nc(-c3cccc(Br)c3)cs2)nc2ccccc21 (stereo unspecified)	7.9	.	.	.	.
Cc1c(CN2CCC(CO)(CCOc3ccccc3)CC2)[nH]c2c(Cl)cccc12	.	.	.	.	.
Cn1nc(C(=O)Nc2cc(Cl)ccc2N2CCCC2)c2ccccc2c1=O	/	.	/	/	/
CCOC(=O)c1cc2c(=O)n3cccc(C)c3nc2n(CCCOC)c1=NC(=O)c1cccnc1	10	.	.	.	.
C[C@@H](C(=O)Nc1nc(-c2ccccn2)cs1)N1C(=O)C2CCCCC2C1=O (stereo partly specified)	.	.	11	.	.
COc1ccc(NC(=O)CSc2nc3ccccc3c(=O)n2CCCN2CCC(C)CC2)c(OC)c1	.	.	.	.	.
Cc1cc(/C=C\c2nc(O)c([N+](=O)[O-])c(=O)[nH]2)c(C)n1-c1ccccc1	.	.	.	.	62
CCCCn1c(N)c(N(CC)C(=O)c2cccc(OC)c2)c(=O)[nH]c1=O	.	.	.	.	.
Nc1ccccc1NC1=CC(=O)CC(c2ccccc2)C1 (stereo unspecified)	.	/	.	.	.
CN(C)S(=O)(=O)c1ccc(N2CCCC2)c(C(=O)Nc2nc3ccccc3s2)c1	.	.	.	.	.
COC(=O)C1=C(C)NC(=O)/C1=C\c1cc(C)n(-c2ccccc2C)c1C	.	.	.	+	57
SMILES	VIM-2 inh	PABP1 MLLE inh	IMP-1 inh	PABP polyA inh	eIF4H FP inh
COc1cc([N+](=O)[O-])ccc1-c1ccc(/C=N/NC(N)=O)o1	.	.	.	+	.
CCN(CC)c1ccc(N=Cc2ccccc2[N+](=O)[O-])cc1	.	.	.	.	.
C(=N\Nc1ncnc2sc3c(c12)CCC3)/c1cccs1	.	.	.	.	.
Cc1cc(=O)[nH]c(SCC(=O)c2ccccc2)c1C#N	.	.	.	+	81
Cc1ccccc1NC(=S)NC(=O)c1cncc(Br)c1	.	.	.	.	.
CC1=C(C(=O)O)N2C(=O)C(NC(=O)c3ccn(C)n3)C2SC1 (stereo unspecified)	.	49	.	.	.
COc1ccc(CN2CCNC(=O)C2CC(=O)NCCc2nc(C)c(C)s2)cc1C (stereo unspecified)	.	.	.	.	.
COCCNC(=O)C1(C)CCN(C(=O)c2cc(C(C)(C)C)nn2C)C1 (stereo unspecified)	/	.	/	/	/
Cc1cccc(S(=O)(=O)C(C#N)c2nc3ccccc3nc2N2CCCC2)c1 (stereo unspecified)	.	.	.	+	122
Cc1nc(Oc2ccccc2)c2ccsc2n1	.	.	.	+	75
N=C(c1cccc([N+](=O)[O-])c1)N1CCCCC1	.	.	.	.	.
c1ccc(CSc2nccc(-c3ccco3)n2)cc1	/	.	/	/	/
COc1ccc(CCNC(=O)c2cc3c(=O)n(C)c4ccccc4c3n2C)cc1OC	.	.	.	.	.
Nc1ccccc1NC1=CC(=O)CC(c2ccco2)C1 (stereo unspecified)	.	.	.	+	91
N#C/C(=C/c1ccc(N2CCCCC2)o1)C(=O)Nc1ccc(Cl)cc1	.	.	.	.	127
Cc1[nH]c2ccccc2c1C(=O)C(=O)N1CCN(C)CC1	.	.	.	.	.
CC(=O)c1ccccc1NC(=O)c1ccc(OCc2c(C)noc2C)cc1	/	.	/	/	/
CCOC(=O)Cc1csc(NC(=O)c2sc3nc4cc(C)ccc4cc3c2N)n1	.	.	.	+	?
Cn1c(C(=O)N2CCN(C3CCCCC3)CC2)cc2c(=O)n(C)c3ccccc3c21	.	/	.	.	.
CSCC(C)N1CCC(n2nccc2NC(=O)CCOc2ccccc2)CC1 (stereo unspecified)	.	.	.	+	.
CN1CCN(c2nc3ccccc3nc2C(C#N)S(=O)(=O)c2ccccc2)CC1 (stereo unspecified)	.	/	.	?	?
CCCC(C)NC(=O)c1c2c(nc3ccccc13)CCC2 (stereo unspecified)	.	.	.	.	.
CCCSc1nnc(NC(=O)CSc2sc3c(O)cc(=O)[nH]c3c2C#N)s1	.	.	.	+	72
O=C(NCc1ccc(F)cc1)c1c2c(nc3ccccc13)CCC2	.	.	.	.	71
COc1ccc(-c2noc(N3CCC(C(=O)Nc4cccc(OC)c4)CC3)n2)cc1	.	.	.	.	.
SMILES	VIM-2 inh	PABP1 MLLE inh	IMP-1 inh	PABP polyA inh	eIF4H FP inh
O=C(CSc1cccc2cccnc12)OCC(=O)c1ccc(Br)cc1	.	.	5.3	.	.
CCSC1(SCC)N=C(N)C2(C#N)C(c3ccccc3)NC3=C(CCC3)C12C#N (stereo unspecified)	.	.	.	+	72
COc1cccc(C2c3c(oc4ccc(F)cc4c3=O)C(=O)N2CCN2CCOCC2)c1OC (stereo unspecified)	8.1	.	.	.	.
Cc1ccccc1-c1nn(-c2ccc(F)cc2F)cc1CNC1CC1	.	.	.	+	54
Cc1ccnc(SCc2cc(=O)c(OC(=O)c3ccco3)co2)n1	.	.	.	+	7.6
Nc1nc(N=Nc2ccc(O)cc2)cc(=O)[nH]1	/	52	/	/	/
COc1cc2c(cc1OC)-c1c(OC)c(OC)cc3ccnc(c13)C2=O	9.0	.	.	.	.
